# Source: PubChem BioAssay (several laboratories)
# In the library only some 4.2% were active in any assay of this set; here they are far more common.
# UPR CHOP act: activators of apoptotic arm of unfolded protein response (CHOP); CHO-CHOP luciferase reporter, UPR activation, luminescence; percent of tunicamycin response over DMSO baseline; activation, % at 10 µM; 0.34% of 330,000 active;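 active means at 10 µM dose, activation of 40% or more, normalized to positive control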;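 further: 100% = tunicamycin at 10 µg/mL and 0% = DMSO alone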
#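 measured by = luciferase luminescence | assay system = CHO-CHOP cells, stable luciferase reporter of PERK-eIF2a-CHOP signalling | amount = 500 reporter cells seeded per well | timing = 6 h compound exposure at 37 °C after overnight seeding | controls = positive tunicamycin 10 µg/mL, negative DMSO alone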
# XBP1 UPR activ: adaptive UPR (XBP1) activation; CHO-XBP1 luciferase reporter, IRE1-XBP1 UPR activation, luminescence; percent of tunicamycin response, DMSO as zero; activation, % at 20 µM; 0.33% of 330,000 active;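 active means versus positive control, 20 µM dose yields 30% or more activation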;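 further: 100% = tunicamycin at 10 µg/mL and 0% = DMSO only wells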
#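 Signal: luciferase luminescence; Assay system: CHO-XBP1 luciferase reporter cells; Amount: one thousand reporter cells per well; Dosing: 20 µM single concentration, DMSO 1%; Benchmarks: high control tunicamycin 10 µg/mL final, low control DMSO vehicle only; Schedule: 6 h compound exposure at 37 °C, 5% CO2; Evaluation: percent activation relative to tunicamycin reference.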
# CHOP inhibitor: CHOP inhibition in unfolded protein response; CHO-K1 CHOP-promoter luciferase, tunicamycin-induced, 15-18 h; inhibition, % at 10 µM; 3.8% of 220,000 active; AID 2732;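 active means compounds that reduced the stress-induced luciferase reporter signal by more than about 70% of percent inhibition, limit read from the data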;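 further: 0% = tunicamycin plus vehicle and 100% = wells without tunicamycin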
# Lipid droplet: modulators of hepatic lipid droplet formation. AML12 mouse hepatocytes, oleate lipid droplets, BODIPY imaging. inhibition, % at 6.5 µM. 0.4% of 240,000 active. AID 1656;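 active means lipid droplet intensity inhibited by at least 50%, with more than 500 cells counted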
#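 Material – mouse AML12 hepatocyte cell line, fixed after treatment · Compound dosing – one dose, 6.5 µM compound · Times – compound with oleate, overnight · Measured by – Image-based BODIPY and DAPI two-channel analysis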
# ANO1 activ: activates or potentiates the mouse TMEM16A chloride channel | HEK293 TMEM16A/YFP-H148Q/I152L, iodide quench fluorescence; active compounds read low | B-score at 10 µM | 0.3% of 340,000 active | AID 623877;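 active means fluorescence-ratio B-score plate-corrected deviation score at least 3 library SD below zero, with starting fluorescence score within 5 deviations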;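 further: channel opened by trigger with iodide after compound preincubation; score built on the fluorescence ratio of max minus min over baseline; more negative score means more quench and so TMEM16A activation or potentiation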
# Target sequence (Q8BHY3 whole entry, looked up): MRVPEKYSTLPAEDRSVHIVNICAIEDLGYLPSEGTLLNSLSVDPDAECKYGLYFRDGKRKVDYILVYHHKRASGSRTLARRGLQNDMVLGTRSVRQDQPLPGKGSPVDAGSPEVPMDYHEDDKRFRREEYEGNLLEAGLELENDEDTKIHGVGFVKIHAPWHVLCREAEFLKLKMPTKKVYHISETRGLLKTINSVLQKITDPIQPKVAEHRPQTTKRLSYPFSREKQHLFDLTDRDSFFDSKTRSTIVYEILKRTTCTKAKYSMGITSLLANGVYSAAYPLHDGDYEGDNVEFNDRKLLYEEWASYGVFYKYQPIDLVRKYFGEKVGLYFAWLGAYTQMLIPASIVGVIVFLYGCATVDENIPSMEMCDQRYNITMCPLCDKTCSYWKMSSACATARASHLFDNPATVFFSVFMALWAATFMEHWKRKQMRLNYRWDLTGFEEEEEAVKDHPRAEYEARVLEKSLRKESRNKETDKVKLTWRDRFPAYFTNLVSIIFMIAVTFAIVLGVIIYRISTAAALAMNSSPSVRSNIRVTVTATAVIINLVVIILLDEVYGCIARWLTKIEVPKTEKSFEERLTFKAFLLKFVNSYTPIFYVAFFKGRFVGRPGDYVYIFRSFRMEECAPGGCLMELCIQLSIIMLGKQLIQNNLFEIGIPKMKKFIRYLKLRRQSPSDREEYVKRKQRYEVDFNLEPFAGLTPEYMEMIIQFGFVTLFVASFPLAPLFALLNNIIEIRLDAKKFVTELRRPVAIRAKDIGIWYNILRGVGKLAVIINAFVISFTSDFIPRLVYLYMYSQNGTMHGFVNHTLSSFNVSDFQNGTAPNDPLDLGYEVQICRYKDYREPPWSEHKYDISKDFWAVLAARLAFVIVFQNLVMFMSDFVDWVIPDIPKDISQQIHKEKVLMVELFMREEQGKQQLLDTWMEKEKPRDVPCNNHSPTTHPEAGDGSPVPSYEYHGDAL
# TMEM16A inh: blocks the mouse calcium-activated chloride channel TMEM16A | Q8BHY3 | HEK293 TMEM16A/YFP iodide influx fluorescence, ionomycin | normalized B-score (activity score, 25-100; higher = stronger inhibition) at 10 µM | 1.2% of 310,000 active;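 active means ratio plate-corrected score three or more library SD toward inhibition, starting fluorescence score within five deviations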;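 further: score derived from kinetic fluorescence span divided by baseline fluorescence per well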
# * = called active by the depositor; i = inactive; · = no result shown.
SMILES,UPR CHOP act,XBP1 UPR activ,CHOP inhibitor,Lipid droplet,ANO1 activ,TMEM16A inh
COc1cc2c(cc1OC)[C@@H](c1ccccc1)CN(C)CC2,·,·,39,·,·,·
O=C(COc1ccc(/C=C\[N+](=O)[O-])cc1)N1CCOCC1,3,2,85*,-3,i,i
CCOC(=O)c1ccc(CC(=O)c2ccc(O)cc2O)o1,3,-3,36,-12,i,i
O=C(C1=C[C@@H](c2ccc(Br)cc2)C[C@@H](OCCCCO)O1)N1CCOCC1,0,0,7,20,i,i
O=C(CN1c2cccc3cccc(c23)S1(=O)=O)Nc1ccc(F)c(F)c1F,1,-3,·,·,-5.1*,·
CNS(=O)(=O)c1cccc(C(=O)OCc2cc(=O)oc3c(C)c(O)ccc23)c1,-2,6,·,2,i,100*
Nc1nccnc1C(=O)OCC(=O)Nc1ccc2[nH]c(=O)[nH]c2c1,1,2,·,·,i,i
Cc1ccc(NC(=O)CNC(C)c2ccccc2)cc1 (centres undefined),3,3,·,-12,i,i
CCc1ccc(C(=O)N/N=C/c2cccc3ccccc23)nc1,6,3,79*,-8,i,i
O=C(Cn1nnc(-c2ccccc2)n1)OCc1ccccc1,-2,0,76*,·,i,i
COCCn1c(SCc2nc3ccccc3c(=O)[nH]2)nc2ccccc2c1=O,-1,-2,27,-2,i,i
CC1CCC(NC(=O)Cn2cnc3sccc3c2=O)CC1 (centres undefined),4,-1,·,·,-4.8*,·
Cc1c(OC(C)C(=O)NCCCn2ccnc2)ccc2c3c(c(=O)oc12)CCC3 (centres undefined),1,-3,·,-2,i,i
CC(=O)N1c2ccccc2C(C)CC12CCCCC2 (centres undefined),-1,-2,85*,-40,i,i
COC(=O)c1[nH]c2cc(OC)ccc2c1NC(=O)CN1CCN(c2cccc(C)c2)C(C)C1 (centres undefined),0,2,89*,·,i,i
CC(C)NC(=O)C1CCN(C(=O)c2cc3sccc3n2Cc2ccc(F)cc2)CC1,15,-3,51,11,i,i
CC(C)c1c(C(=O)N/N=C/c2ccsc2)nnn1-c1nonc1N,3,-2,·,-1,i,i
CC(C)(C)C(=O)Nc1cccc(-c2nc3ccccc3c(=O)o2)c1,-2,-5,-22,·,i,i
NC(=O)c1ccccc1NS(=O)(=O)c1ccc(S(=O)(=O)N2CCCC2)cc1,-3,-1,·,·,i,·
O=S(=O)(c1ccc(F)cc1)N1CC2CCCN2c2ccc(C(F)(F)F)cc21 (centres undefined),3,0,75*,·,i,i
COc1ccccc1N1CCN(S(=O)(=O)c2cc(-c3cc(C)no3)ccc2C(C)C)CC1,0,-3,·,-61,i,i
CCN(CC)S(=O)(=O)c1cccc(-c2n[nH]c(=S)n2/N=C/c2ccc(Br)cc2)c1,-1,1,90*,4,i,i
O=c1c2c3c(sc2nc2sc(C4CC4)nn12)CCCC3,3,-4,4,4,i,25*
Cc1cc(C(=O)CSc2nnnn2C)c(C)n1CCc1ccc(F)cc1,2,-1,-23,·,i,i
COc1ccc(NS(=O)(=O)c2cccc(NC(=O)c3ccc(S(=O)(=O)N4CCCCCC4)cc3)c2)cc1,8,1,75*,-23,i,i
SMILES,UPR CHOP act,XBP1 UPR activ,CHOP inhibitor,Lipid droplet,ANO1 activ,TMEM16A inh
CC(C)Cn1c(SCC(=O)NC(=O)Nc2ccc3c(c2)OCCO3)nc2ccccc2c1=O,-1,1,70*,·,i,i
CCn1c(SCC(=O)NCc2ccccc2)nnc1-c1ccccc1O,-2,-4,82*,0,i,i
COc1ccc(S(=O)(=O)N(C(=O)c2ccco2)c2cc3sc(=O)oc3c3ccccc23)cc1,0,0,85*,1,i,i
O=C1C2CC=CCC2C(=O)N1c1ccc(NCCc2ccc(O)cc2)c([N+](=O)[O-])c1 (centres undefined),3,7,-33,-7,i,25*
Cc1ccc(C(=O)c2ccc(O)cc2)cc1C,4,1,56,10,i,i
CC(=O)Nc1ccc(S(=O)(=O)N2CCC3(CC2)CC(=O)c2ccccc2O3)cc1,0,-1,·,·,i,i
Cc1ccc(OCc2nc(-c3ccccc3)no2)c(C)c1,5,7,24,·,i,i
COC(=O)c1nnn(-c2nc(N3CCOCC3)nc(N3CCOCC3)n2)c1C,1,1,-6,-6,i,i
CCCNC(=O)OC[C@H]1O[C@H](CCO/N=C(\C)CCN2CCc3nc(-c4ccccc4)c(-c4ccccc4)cc3C2)C=C[C@@H]1Oc1ccc(OC)cc1,1,1,29,-4,·,i
CCOC(=O)c1c(COc2ccccc2)oc2ccc(O)cc12,2,-1,·,·,·,i
CCCCOc1ccc(-c2nnn(CC(=O)NCCc3c[nH]c4ccccc34)n2)cc1,-2,-1,79*,-6,i,i
CCCc1nc(SCC(=O)c2ccc(OC)cc2)c2c(=O)n(C)c(=O)n(C)c2n1,·,·,·,23,·,·
CCOC(=O)CSC1=NC(=O)/C(=C/c2ccc(Br)cc2)S1,8,4,102*,-28,i,i
C[C@@]12C(=O)OC(=O)[C@]1(C)C1CCC2O1,101*,-1,·,·,i,i
CC(C)(C)C(=O)Nc1c2c(nn1-c1ccccc1)CSC2,-1,-5,·,-1,i,i
CCc1nn(CC(=O)NCCCN2CCN(C)CC2)c(=O)c2cc3sccc3n12,1,-4,·,-6,i,i
CCCCNC(=O)Oc1c(Br)cc2sc(=O)oc2c1Br,-2,-1,103*,5,·,i
O=C(CC(C(=O)O)c1cccc(Cl)c1Cl)c1ccccc1 (centres undefined),1,-3,·,5,·,i
Cc1cc(-c2nc3cccnc3s2)ccc1NS(=O)(=O)c1ccc2c(c1)OCCO2,3,0,13,-14,i,i
Clc1ccc(-c2nn3cnnc3s2)c(Cl)c1,1,5,26,-8,i,25*
CCOc1ccc(NS(=O)(=O)c2ccc(NC(=O)[C@@H]3CCCC[C@@H]3C(=O)O)cc2)cc1,-3,-2,10,15,i,i
CCc1c(C)sc(NC(=O)Cn2nc(C(F)(F)F)c3c2CCCC3)c1C#N,1,-2,93*,-8,i,i
